From ChEMBL document CHEMBL3271987, “Novel pyrazolo, isoxazolo, and thiazolo steroidal systems and model analogs containing dimethyoxylaryl (or dihydroxylaryl) groups and derivatives. Synthesis, spectral properties, and biological activity” (1976)
The source made the active and inactive calls. No cut-off for these calls is given here.

What was measured:
Bacillus subtilis = test: Antibacterial activity against Bacillus subtilis at 91 ug/ml measured up to 24 hrs by spectrophotometry; type: functional, organism-based
In short: (§1)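 Compound suspended in water with 0.1% Me2SO and added to tube cultures of the bacterium growing on glucose minimal medium, to a maximum final concentration of 91 μg/ml. Growth followed by periodic absorbance readings at 540 nm over 24 hr of incubation. Complete inhibition scored at concentration limits of 1 and 91 μg/ml.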

KB [1] = test: Growth inhibition of human KB cells at 25 ug/ml after 7 days by microscopy
Pseudomonas fluorescens = test: Antibacterial activity against Pseudomonas fluorescens at 91 ug/ml measured up to 24 hrs by spectrophotometry; type: functional, organism-based; in short: as §1
Staphylococcus aureus = test: Antibacterial activity against Staphylococcus aureus clinical isolate at 91 ug/ml measured up to 24 hrs by spectrophotometry; type: functional, organism-based
In short: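 A recent clinical isolate was grown in tube cultures of nutrient broth. Compound was suspended in water containing 0.1% Me2SO and added to a maximum final concentration of 91 μg/ml. Absorbance at 540 nm was read periodically during 24 hr of incubation.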

KB [2] = test: Growth inhibition of human KB cells at < 25 ug/ml after 7 days by microscopy; type: functional
KB [3] = test: Growth inhibition of human KB cells at 150 ug/ml after 7 days by microscopy; type: functional, cell-based
L1210 = test: Antitumor activity against mouse L1210 cells allografted in BDF1 mouse assessed as increase in life span at 0.2 mg, ip qd for 5 days relative to control; type: functional
In short: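 Female BDF1 mice, 35 days old, ten per group, given 1 × 10⁶ viable L1210 cells ip on day 0. Treatment on days 1–5 was 0.2 mg per injection ip, once daily (1 mg total), suspended in saline with 0.05% carboxymethylcellulose. Controls received carrier only. Readout was the ratio of mean survival time (days) of treated to control mice (T/C).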

KB [4] = test: Growth inhibition of human KB cells at 12 ug/ml after 7 days by microscopy; type: functional, cell-based
KB [5] = test: Growth inhibition of human KB cells at 25 to 100 ug/ml after 7 days by microscopy; type: functional, cell-based
KB [6] = test: Growth inhibition of human KB cells at 10 ug/ml after 7 days by microscopy; type: functional; conditions: 168 h, read-out: GI
KB [7] = test: Growth inhibition of human KB cells at 50 ug/ml after 7 days by microscopy; type: functional; conditions: 168 h, read-out: GI
KB [8] = test: Growth inhibition of human KB cells at 25 ug/ml after 7 days by microscopy; type: functional; conditions: 168 h, read-out: GI

Compound | growth inhibition (GI) (Bacillus subtilis) | growth inhibition (GI) (Pseudomonas fluorescens) | other results
COc1ccc2c(c1)CCc1cnn([C@H]3O[C@H](COC(C)=O)[C@@H](OC(C)=O)[C@H](OC(C)=O)[C@H]3OC(C)=O)c1-2 | Active | Active | growth inhibition (GI) (KB [1]): 50%; growth inhibition (GI) (Staphylococcus aureus): Active
COc1ccc2c3c(ccc2c1)-c1c(cnn1[C@H]1O[C@H](COC(C)=O)[C@@H](OC(C)=O)[C@H](OC(C)=O)[C@H]1OC(C)=O)CC3 | Active | inactive | growth inhibition (GI) (KB [2]): 50%
COc1cc2c(cc1OC)-c1c(cnn1S(=O)(=O)c1ccc(C)cc1)CC2 | inactive | inactive | 
COc1cc2c(cc1OC)-c1nc(N)sc1CC2 | Active | inactive | growth inhibition (GI) (KB [1]): 50%; growth inhibition (GI) (KB [3]): Active
COc1cc2c(cc1OC)-c1c(cnn1[C@H]1O[C@H](COC(C)=O)[C@@H](OC(C)=O)[C@H](OC(C)=O)[C@H]1OC(C)=O)CC2 | inactive | inactive | 
Oc1cc2c(cc1O)-c1[nH]ncc1CC2 | Active | inactive | growth inhibition (GI) (KB [2]): 50%; Ratio (L1210): 1.14; growth inhibition (GI) (KB [4]): Active
COc1cc2ccc3c(c2cc1OC)CCc1cn[nH]c1-3 | Active | inactive | growth inhibition (GI) (KB [5]): inactive
Oc1cc2c(cc1O)-c1c(cnn1-c1ccccc1)CC2 | Active | inactive | growth inhibition (GI) (KB [2]): 50%
Oc1ccc(-n2ncc3c2-c2cc(O)c(O)cc2CC3)cc1 | inactive | inactive | 
Oc1cc2ccc3c(c2cc1O)CCc1cn[nH]c1-3 | inactive | inactive | 
COc1cc2c(cc1OC)-c1nocc1CC2 | inactive | inactive | 
COc1cc2c(cc1OC)C1=NNC(=O)[C@@]1(C)CC2 | Active | inactive | growth inhibition (GI) (KB [1]): 50%
Oc1cc2ccc3c(c2cc1O)CCc1cnn(-c2ccc(F)cc2)c1-3 | Active | inactive | growth inhibition (GI) (KB [2]): 50%; inhibition of growth at 10 µg/mL (KB [6]): 50%
COc1cc2ccc3c(c2cc1OC)CCc1cnoc1-3 | Active | inactive | 
COc1cc2c(cc1OC)-c1oncc1CC2 | Active | inactive | growth inhibition (GI) (KB [5]): inactive
COc1ccc2c3c(ccc2c1)-c1c(cnn1[C@H]1O[C@H](CO)[C@@H](O)[C@H](O)[C@H]1O)CC3 | inactive | inactive | 
COc1cc2ccc3c(c2cc1OC)CCc1cnn(-c2ccc(F)cc2)c1-3 | inactive | inactive | 
COc1cc2c(cc1OC)-c1nc(C)sc1CC2 | inactive | inactive | 
COc1ccc2c(c1)CC[C@@H]1C(=O)NN=C21 | Active | inactive | growth inhibition (GI) (KB [1]): 50%
COc1cc2c(cc1OC)C1=NNC(=O)[C@H]1CC2 | inactive | inactive | 
Oc1ccc2c(c1)CCc1cnn(-c3ccccc3)c1-2 | inactive | inactive | 
COc1cc2c(cc1OC)-c1c(cnn1-c1ccccc1)CC2 | Active | inactive | 
COc1cc2c(cc1OC)-c1[nH]ncc1CC2 | Active | inactive | inhibition of growth at 50 µg/mL (KB [7]): 69%; inhibition of growth at 25 µg/mL (KB [8]): 50%
C=CCNc1nc2c(s1)CCc1cc(OC)c(OC)cc1-2 | Active | inactive | inhibition of growth at 25 µg/mL (KB [8]): 50%; growth inhibition (GI) (KB [3]): Active
COc1cc2c(cc1OC)-c1nc(Nc3ccccc3)sc1CC2 | Active | inactive | growth inhibition (GI) (KB [1]): 50%
COc1ccc2c(c1)CCc1cnn(-c3ccccc3)c1-2 | Active | inactive | 
COc1ccc(-n2ncc3c2-c2cc(OC)c(OC)cc2CC3)cc1 | Active | inactive | growth inhibition (GI) (KB [5]): inactive
COc1cc2c(cc1OC)C1=NN(c3ccccc3)C(=O)[C@H]1CC2 | inactive | inactive | 
COc1cc2c(cc1OC)C1=NN(c3ccc(F)cc3)C(=O)[C@H]1CC2 | inactive | inactive | 
COc1cc2c(cc1OC)-c1c(cnn1[C@H]1O[C@H](CO)[C@@H](O)[C@H](O)[C@H]1O)CC2 | inactive | inactive | 
